The values that follow come from ChEMBL document CHEMBL4152234, “Aminobenzothiazole derivatives stabilize the thermolabile p53 cancer mutant Y220C and show anticancer activity in p53-Y220C cell lines” (Eur J Med Chem, 2018).

Data set [1] can be described thus: Solubility of the compound in water. The class given is physicochemical. Particulars: buffer.
Data set [2] concerns Cellular tumor antigen p53 (Homo sapiens), P04637 [Y220C]. The data set can be described thus: Binding affinity to p53 Y220C mutant (unknown origin) assessed as change in melting temperature at 250 uM.
The target of data set [3] is T1, Cellular tumor antigen p53 (Homo sapiens, UniProt P04637, Y220C). The data set can be described thus: Binding affinity to N-terminal His6-tagged p53 DNA binding domain Y220C mutant (94 to 312 residues) (unknown origin) expressed in Escherichia coli C41 by ITC. (In general: Isothermal titration calorimetry measures the heat released or taken up as one component is titrated into another.)

The target in data set [4] is T1, Cellular tumor antigen p53. The data set can be described thus: Binding affinity to p53 Y220C mutant (unknown origin).
The test system of data set [5] is Cellular tumor antigen p53 (Homo sapiens), P04637 [Y220C]. The data set can be described thus: Binding affinity to p53 Y220C mutant (unknown origin) assessed as change in melting temperature at 1 mM.
Data set [6] shares this test system. The data set can be described thus: Binding affinity to p53 Y220C mutant (unknown origin) assessed as change in melting temperature.
The test system of data set [7] is Huh-7. The data set can be described thus: Antiproliferative activity against human HuH7 cells harboring p53 Y220C mutant after 72 hrs by CellTiter-Glo assay. It counts as functional, cell-based. Particulars: Huh-7, 72 h. The gist of the method:
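Cells were exposed to compound for 72 h and viability read by CellTiter-Fluor or CellTiter-Glo 2.0. Quadruplicate technical replicates, normalized to blank (viability = 1) and no-cell (viability = 0) controls. Confirmed in at least 2 independent biological replicates. IC50 derived from the dose-response data.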
On the technique in general: In ATP-based viability assays light output follows the ATP content of the culture.

Data set [8] concerns Huh-7. The data set can be described thus: Antiproliferative activity against p53 Y220C mutant knockout human HuH7 cells up to 120 uM after 72 hrs by CellTiter-Glo assay. The class given is functional, cell-based.

Activity calls are given as the source filed them. The rule behind the calls is not given here.

Consider `CCN(CC)c1nc2c(C(=O)OC)c(O)c(I)c(-n3cccc3)c2s1`, for which the solubility result in data set [1] was “Insoluble”.

On to `CN(C)CCNC(=O)c1cc(I)c(-n2cccc2)c(I)c1O`, for which the solubility result in data set [1] was “Insoluble”.

As to `CNC(=O)c1cc(I)c(-n2cccc2)c(I)c1O`, the solubility result in data set [1] was “Insoluble”.

In general, ΔTm refers to the shift of the melting midpoint relative to a reference. As a reminder, the Kd is the equilibrium constant for the complex coming apart. The low end stands for a tighter complex, the high end for a looser complex. On to `O=C(O)c1cc(I)c(-n2cccc2)c(I)c1O`, for which the solubility result in data set [1] was “Soluble”. In addition, the ΔTm in data set [2] came to 1.8 °C. Also, the Kd in data set [3] and in data set [4] was 21 µM each time.

Consider `O=C(O)c1cc(I)cc(I)c1O`, for which the solubility result in data set [1] is “Soluble”. The ΔTm in data set [5] is 0.6 °C. This molecule also displayed a Kd in data set [4] of 820 µM.

For the molecule `COC(=O)c1cc(I)c(-n2cccc2)c(I)c1O`, in data set [1], the solubility result is “Insoluble”.

For the molecule `CCN(CC)C1CCN(Cc2cc(C#CCNc3ccccc3)cc(I)c2O)CC1`, in data set [6], the ΔTm came to 4 °C.

As usually defined, the IC50 is the point on the concentration scale where inhibition reaches its midpoint. Low readings indicate inhibition by little substance, high ones a need for much substance. As to `CCCSc1cc(C(=O)O)c(O)c(I)c1-n1cccc1`, the IC50 in data set [7] worked out at 150 µM.

Regarding `CCN(CC)c1nc2c(C(=O)O)c(O)c(I)c(-n3cccc3)c2s1`, in data set [8], the outcome was inactive.
